Reference: the RNAGym collection of RNA variant scans (doi:10.1126/science.aae0568)
Fewer inactive variants are shown than the library holds.

B1: tRNA (parent)
chain: GUUCCGUUGGCGUAAUGGUAACGCGUCUCCCUCCUAAGGAGAAGACUGCGGGUUCGAGUCCCGUACGGAACG

Variants of: B1
Assay: yeast fitness relative to wild type (ratio to wild type); higher = fitter; tRNA-Arg(CCU), competitive growth, 37 C, YPD
In short: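 The tRNA-Arg(CCU) gene variants were made by chemical synthesis with a 3% per-site mutation rate at 69 sites and inserted at the native genomic locus of Saccharomyces cerevisiae. After pooling, the strains were competed in YPD at 37°C for 24 hours in six parallel replicates. Gene amplicons from the start population and each end population were read by 100-nucleotide paired-end sequencing, and Darwinian fitness relative to wild type was taken from genotype frequency changes. Genotypes needed ≥ 100 starting reads, and estimates < 0.5 were set to 0.5.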

Variant | yeast fitness
C11A G12A C66A | ≤ 0.5
C11A G12A U16A G23C | ≤ 0.5
C11A G12C G63A | ≤ 0.5
C11A G17A C33U | ≤ 0.5
C11A G17A C33U A70C | ≤ 0.5
C11A G17C A21U | ≤ 0.5
C11A G17C A43G | ≤ 0.5
C11A G18A A36G A42C C66U | 0.658
C11A G18A C46U | 0.61
C11A G18A C49A C62G | ≤ 0.5
C11A G18A G67A | ≤ 0.5
C11A G23A C30U C31G | ≤ 0.5
C11A G23A U32C U47C | ≤ 0.5
C11A G23C A42U | ≤ 0.5
C11A G23C C33U A43U A45C G58A A69C | ≤ 0.5
C11A G23C C49G | ≤ 0.5
C11A G23C G39C C61A C62G A65U | ≤ 0.5
C11A G23C U32G C34A | ≤ 0.5
C11A G23U A36U | ≤ 0.5
C11A G25A | 0.572
C11A G25A A43G A65C | ≤ 0.5

Variant | yeast fitness
C11A G25A C46G A57U | ≤ 0.5
C11A G25C C29U A57G | ≤ 0.5
C11A G25C C29U A65C A70U | 0.541
C11A G25C C29U A65U | ≤ 0.5
C11A G25C C29U U54C A65C A70U | ≤ 0.5
C11A G25C C34G C46A A70G | ≤ 0.5
C11A G38A | 0.579
C11A G38A U53A | 0.543
C11A G38A U53A G63A G68A | 0.635
C11A G38C | 0.586
C11A G39A C61U C62A | 0.624
C11A G39A C62A | ≤ 0.5
C11A G41A A45U C55A | ≤ 0.5
C11A G41A C66G | 0.536
C11A G41A G67U G68C | 0.567
C11A G44C | 0.59
C11A G44C C46A U53A G63C | 0.866
C11A G48A | 0.642
C11A G48A C55U | ≤ 0.5
C11A G50C | ≤ 0.5
C11A G50C C61A A69G | ≤ 0.5

Variant | yeast fitness
C11A G51A | 0.618
C11A G51C C66G | 0.713
C11A G52C | 0.596
C11A G56A C66G | 0.533
C11A G63A | 0.681
C11A G67A A70G | 0.562
C11A G67U | 0.584
C11A G68A | 0.583
C11A U13A | 0.603
C11A U13A A20G | 0.561
C11A U13A A20G C61U A69C | ≤ 0.5
C11A U13A A20U C29G A36G C46U G58A | ≤ 0.5
C11A U13C C27A | ≤ 0.5
C11A U13C C27A C60A | ≤ 0.5
C11A U13C C49U U54C C61G C66U | 0.64
C11A U13C G23C U32G C34A | ≤ 0.5
C11A U13G C24G C34G G52A | ≤ 0.5
C11A U13G G51A | ≤ 0.5
C11A U16C | 0.644
C11A U16C A21G | ≤ 0.5
C11A U16C A21G C55A | ≤ 0.5

Variant | yeast fitness
C11A U16C A21G G68A | ≤ 0.5
C11A U16C C27G G48C | ≤ 0.5
C11A U16C C31U A69U | ≤ 0.5
C11A U16C C33U A37C | ≤ 0.5
C11A U16C G18C A36G G56C | ≤ 0.5
C11A U16C G18C A45C A57C | ≤ 0.5
C11A U16C G18C A45C A57C G68C | 0.546
C11A U16C G18C C61A G67A | ≤ 0.5
C11A U16C U32G G48A C49G C55A | ≤ 0.5
C11A U19A C29A U32A G44U G58A | ≤ 0.5
C11A U19A C29A U32A G48C C55G | ≤ 0.5
C11A U19C C24G C30U C31U C61U G67C | ≤ 0.5
C11A U19C C60U | ≤ 0.5
C11A U19G | 0.669
C11A U19G A36G | 0.521
C11A U19G A36G C49U U54C A69C | ≤ 0.5
C11A U19G A36G U54C C66U A69C | ≤ 0.5
C11A U26A U54A | ≤ 0.5
C11A U26G | 0.599
C11A U26G G44A G52A | 0.55
C11A U28A C61G C62G | 0.556
